# Shown are actives, neighbours in structure and some others; about 4.6% of the full set was active somewhere.
# Hck Nef HTS = human Hck-Nef kinase inhibition; P08631; Recombinant Hck-YEEI plus Nef, Z-Lyte FRET kinase assay; inhibition, % at 20 µM; 220,000 compounds, 0.68% hits; AID 463187;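 active means Hck-Nef kinase inhibition above about 50%, limit read from the data; inactive means inhibition below that limit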;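 further: 0% = DMSO with Hck plus Nef and 100% = Hck alone without Nef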
# Target sequence (P08631 whole entry, looked up): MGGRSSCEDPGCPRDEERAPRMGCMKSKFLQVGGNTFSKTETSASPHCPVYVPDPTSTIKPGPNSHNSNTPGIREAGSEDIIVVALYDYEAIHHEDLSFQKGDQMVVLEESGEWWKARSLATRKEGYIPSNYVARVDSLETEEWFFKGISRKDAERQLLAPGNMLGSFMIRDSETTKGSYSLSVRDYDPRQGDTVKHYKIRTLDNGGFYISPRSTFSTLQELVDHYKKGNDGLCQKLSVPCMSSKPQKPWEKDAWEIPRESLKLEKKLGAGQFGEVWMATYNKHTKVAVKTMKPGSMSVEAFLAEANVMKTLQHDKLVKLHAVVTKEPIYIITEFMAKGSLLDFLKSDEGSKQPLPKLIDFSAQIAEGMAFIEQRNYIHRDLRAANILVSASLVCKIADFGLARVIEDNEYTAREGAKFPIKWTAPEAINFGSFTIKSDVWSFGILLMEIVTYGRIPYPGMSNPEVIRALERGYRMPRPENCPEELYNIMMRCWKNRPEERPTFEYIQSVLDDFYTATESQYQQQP
# WT yeast gro inh = growth inhibition of WT yeast, mitochondrial fusion screen; mitochondrial fusion phenotypic screen, WT strain; inhibition, % at 10 µM; 190,000 compounds, 2.1% hits; in the data active means inhibition above about 58%; tested in S. cerevisiae
# RAM inhibit = yeast RAM network inhibition; S. cerevisiae dse1pr::URA3 reporter, 5-FOA growth OD615, 2 d; analog-sensitive cbk1-as2 kinase mutant strain; inhibition, % at 50 µM; 190,000 compounds, 1.8% hits; AID 868;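 active means inhibition above a set limit, 3 SD over mean compound inhibition, cut at about 8.4% in these data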;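 further: 0% = DMSO-only wells with no growth and 100% = 10 µM 1-NA-PP1 full growth; inhibition rescues growth on 5-FOA so higher OD means more RAM inhibition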
# Arbovirus anti = antivirals against arbovirus infection | arbovirus infection cell-based antiviral screen | inhibition, % at 10 µM | 200,000 compounds, 0.37% hits | AID 1251; in the data active means inhibition above about 30%
# p47phox inh = blocks human p47phox regulatory protein of NADPH oxidases | 220,000 compounds, 0.53% hits | p47phox/p22phox peptide binding, fluorescence polarization, 2 h | inhibition, % at 24.7 µM;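 active means inhibition above about 30%, limit read from the data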;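 further: 0% = p47phox with labelled peptide and 100% = labelled peptide alone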
# Biofilm kill mix = mixture kills Candida albicans biofilm cells | C. albicans biofilm persisters + clotrimazole, fluorescence viability; primary screen in compound mixtures of four per well | inhibition, % at 7.6 µM | 120,000 compounds, 0.02% hits | AID 1242;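 active means inhibition above 30.3% in the primary screen of four-compound pools, then above 30% when the compound was retested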;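 further: compounds exposed to preformed 24 h biofilms for 48 h; 0% = untreated biofilm control and 100% = clotrimazole plus chlorhexidine kill blank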
#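 Probe or stimulus – Clotrimazole 50 µg/mL co-treatment · System – C. albicans biofilms · Schedule – 24 h biofilm formation, then 48 h compound exposure, 37 °C · Evaluation – percent inhibition of biofilm viability · Technique – 2-h Alamar Blue fluorescence, 535/590 nm excitation/emission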
# * marks the source's active call; other numbers are inactive results; x = not tested or not shown.
SMILES,Hck Nef HTS,WT yeast gro inh,RAM inhibit,Arbovirus anti,p47phox inh,Biofilm kill mix
CN(C)c1cc[n+](CC(=O)c2ccc(-c3ccccc3)cc2)cc1,-12,73*,3,8,0,11
COc1ccc(Cn2c(-c3ccc(Br)cc3)c[n+]3ccccc23)cc1,2,63*,2,9,3,19
Cc1cccc(N=Nc2ccc(O)c3ncccc23)c1,1,65*,5,-30,-5,21
FC(F)(F)c1cc(C(F)(F)F)c2ccc(N3CCN(c4ccc(Cl)cc4)CC3)nc2n1,1,12,1,-8,-3,x
CCCCCCCC[n+]1cccc2c3ccccc3ccc21,23,80*,1,-27,21,21
O=C(COC(=O)c1ccccc1Nc1ccccc1)c1ccccc1,0,41,9.8*,-6,-2,x
COCCSc1nnc(NC(=O)C2CCCCC2)s1,5,2,0,32*,-17,x
Cc1cccn2c(=O)c3cc(C(=O)NC(C)C)c(=N)n(Cc4ccncc4)c3nc12,130*,9,1,-2,0,x
O=C(c1ccc(COc2ccc(Cl)cc2)cc1)N1CCCCC1,2,60*,-2,-11,-13,14
COc1ccc(-c2cc(C(F)(F)F)nc(N3CCCCCC3)n2)cc1,4,6,8.7*,-16,-18,x
CNC[C@H](O)c1ccc(O)c(O)c1,0,2,3,-1,51*,17
Cc1cc(-c2ccccc2)n2ncc(-c3ccccc3)c2n1,2,42,4,14,-16,16
Cc1cc(/C=C(\C#N)C(=O)OCC(=O)NC(=O)NC(C)(C)C)c(C)n1CCC(C)C,9,15,-1,2,-27,x
CCCn1c(SCC(=O)Nc2cccc(S(=O)(=O)N3CCCC3)c2)n[nH]c1=O,-13,-24,2,11,-1,5
Cc1ccc(NC(=O)Cn2cc(S(=O)(=O)c3ccc(F)cc3)c(=O)c3cc(F)ccc32)cc1,-7,-3,8.5*,-12,-14,6
Cc1cc(C)c2c(CC(=O)Nc3nccs3)coc2c1,4,-21,2,-2,-12,x
[O-][n+]1onc2c3cc(-c4ccccc4)nnc3ccc21,-2,1,4,-16,3,x
CC(C)(C)n1nnnc1C(c1cccnc1)N(Cc1ccccc1)Cc1cccs1 (stereo not given),1,81*,1,-17,-2,x
CCc1ccc(NS(=O)(=O)c2ccc(OC)c(C)c2)cc1,-2,59*,5,8,-1,x
COc1ccc(C(=O)N(c2ccc(OC)cc2)S(=O)(=O)c2cccs2)cc1,1,74*,6,9,-15,6
CCn1c2ccccc2c2cc(NC(=O)c3cc(OC)cc(OC)c3)ccc21,-2,27,8.6*,-22,-47,6
O=C(NCCN1CCOCC1)c1ccc(=O)n(Cc2ccc(Cl)cc2)c1,0,3,0,5,1,-2
O=C(Cn1cc2c(n1)CCCCC2)NCc1ccccn1,5,-4,1,-3,43*,x
COc1ccc2cc(C3CC(c4ccco4)=NN3C(=O)CCC(=O)O)c(Cl)nc2c1 (stereo not given),5,6,1,-2,-11,20
Cc1cccc[n+]1CCCCCCCCCC[n+]1ccccc1C,23,5,2,4,-3,15
SMILES,Hck Nef HTS,WT yeast gro inh,RAM inhibit,Arbovirus anti,p47phox inh,Biofilm kill mix
Cc1nc(-c2c(C(=O)NNC(=O)Nc3c(C)cccc3C)noc2C)cs1,6,x,x,x,-11,11
COc1ccc(C2=Nn3c(nnc3-c3cc(C)[nH]n3)SC2)cc1,23,x,x,x,-6,11
CCn1c(SCC(=O)Nc2sc3c(c2C#N)CCCC3)nnc1-c1ccncc1,0,-2,11*,-2,-5,20
CCN(CCS(=O)(=O)c1ccc(Cl)cc1)C(=O)Nc1ccc(Cl)cc1,-4,x,x,x,-1,-5
O=C(Nc1ncc2c(n1)-c1ccccc1OC2)c1cccc([N+](=O)[O-])c1,22,17,8.6*,4,-4,0
NS(=O)(=O)c1cccc(NC(=O)CN2CCC(Cc3ccccc3)CC2)c1,11,-34,1,-28,0,17
CC(C)NC(=S)N/N=C/c1cccs1,9,0,0,-8,-7,x
COc1ccc(C(=O)/C=C/c2cn(CC(O)CN3CCOCC3)c3ccccc23)cc1 (stereo not given),10,8,-1,8,-21,10
NNC(=O)c1cc2c(N3CCC(Cc4ccccc4)CC3)ncnc2s1,12,58*,5,-17,-6,16
CN(Cc1ccccc1)C(=O)C1CCCN(Cc2cccc(Cl)c2)C1 (stereo not given),25,-1,0,0,-2,16
CCOC(=O)c1sc(NC(=O)CSc2nc3ccccc3o2)c(C(=O)OCC)c1C,4,7,8,-10,-15,19
COc1ccccc1NS(=O)(=O)c1cccc(C(=O)N/N=C/c2c(C)nn(-c3ccccc3)c2N2CCCC2)c1,1,7,2,2,-16,6
CC(C)(C)n1nnnc1C(c1cccs1)N(Cc1ccccc1)Cc1cccnc1 (stereo not given),1,25,2,-19,-9,x
Cc1nn(-c2ccccc2)c(Cl)c1/C=C1\SC(=S)N(C)C1=O,-8,-7,8.4*,-9,-30,10
O=C(O)/C=C\C(=O)NC1CCCCC1,1,-3,-1,2,-5,12
Cc1ccc2nc(N/N=C/c3ccccc3F)nc(-c3ccccc3)c2c1,1,64*,-1,-7,-8,9
CC1CCCN(Cc2c(O)ccc3c4c(c(=O)oc23)CCCC4)C1 (stereo not given),64*,x,x,x,0,29
Cc1cc([N+](=O)[O-])nn1CC(=O)NCCc1c[nH]c2ccccc12,19,-4,1,15,-8,4
O=C(NC(=S)Nc1nc2ccccc2s1)c1ccco1,2,-5,8.8*,-14,-29,4
O=C(Cc1cccs1)Nc1cccnc1,0,-7,0,1,-13,x
O=C(O)CCCCCN1C(=O)/C(=C\c2cn(-c3ccccc3)nc2-c2cccs2)SC1=S,30,x,x,x,-5,15
O=C(O)c1[nH]c2ccc(Cl)cc2c1CC(=O)N1CCN(c2ccccc2)CC1,8,19,11*,11,0,x
COC(OC)c1ccc(C#N)c(SCc2ccc(C)cc2)n1,-3,x,x,x,-5,21
COc1ccc(/C=C/C(=O)c2ccc(O)cc2)cc1COc1ccc(F)cc1,0,90*,6,-32,-15,x
CC(C)c1nnc(NC(=O)CSc2nnc(NC(=O)c3c(F)cccc3F)s2)s1,-9,-10,10*,11,-4,16
CC(C)c1nc(SCC(=O)Nc2nc3c(s2)CCCC3)c2ccccc2n1,1,62*,-1,-14,-8,x
